{"source": "ChEMBL document CHEMBL1159051", "about": "“Synthesis and biological evaluation of oxadiazole derivatives as inhibitors of soluble guanylyl cyclase” (Bioorg Med Chem, 2010)", "key": {"Rattus norvegicus [1]": {"organism": "Rattus norvegicus", "assay": "Inhibition of soluble guanylyl cyclase in rat aortic smooth muscle cells assessed as inhibition of SNP-stimulated cGMP formation at 0.1 uM by immunoassay", "procedure,_shortened": "(§1)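 Rat aortic smooth muscle cells were grown in high-glucose DMEM with 10% foetal calf serum plus penicillin/streptomycin, and passages 3–4 were used at confluence. Cells were pretreated with IBMX (1 mM, 5 min) to block phosphodiesterase, then exposed to compound for 20 min with IBMX still present. They were then stimulated with SNP for 15 min, and cGMP was measured by enzyme immunoassay.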"}, "Rattus norvegicus [2]": {"organism": "Rattus norvegicus", "assay": "Inhibition of soluble guanylyl cyclase in rat aortic smooth muscle cells assessed as inhibition of SNP-stimulated cGMP formation at 10 uM by immunoassay", "procedure,_shortened": "as §1"}, "Rattus norvegicus [3]": {"organism": "Rattus norvegicus", "assay": "Inhibition of soluble guanylyl cyclase in rat aortic smooth muscle cells assessed as inhibition of SNP-stimulated cGMP formation by immunoassay", "procedure,_shortened": "as §1"}}, "note": "The source made the active and inactive calls. The rule behind the calls is not given here."}
{"smiles": "COc1ccc(-c2ccc3c(c2)-n2c(noc2=O)CO3)cc1", "values": [{"measurement": "inhibition", "setting": "Rattus norvegicus [1]", "result": "Active"}, {"measurement": "inhibition", "setting": "Rattus norvegicus [2]", "result": "Active"}]}
{"smiles": "O=c1c2ccc(Cl)cc2nc2n1-c1ccccc1OC2", "values": [{"measurement": "inhibition", "setting": "Rattus norvegicus [1]", "result": "Active"}, {"measurement": "inhibition", "setting": "Rattus norvegicus [2]", "result": "Active"}]}
{"smiles": "O=C1c2ccccc2-n2c(noc2=O)[C@@H]2CCCN12", "values": [{"measurement": "inhibition", "setting": "Rattus norvegicus [3]", "result": "inactive"}]}
{"smiles": "O=c1[nH]nc2n1-c1cc(Br)ccc1OC2", "values": [{"measurement": "inhibition", "setting": "Rattus norvegicus [3]", "result": "inactive"}]}
{"smiles": "O=c1onc2cnc3ccccc3n12", "values": [{"measurement": "inhibition", "setting": "Rattus norvegicus [1]", "result": 85, "unit": "%"}, {"measurement": "inhibition", "setting": "Rattus norvegicus [3]", "result": "Dose-dependent effect"}, {"measurement": "inhibition", "setting": "Rattus norvegicus [2]", "result": "Active"}]}
{"smiles": "O=c1c2ccccc2nc2n1-c1cc(Br)ccc1OC2", "values": [{"measurement": "inhibition", "setting": "Rattus norvegicus [3]", "result": "inactive"}]}
{"smiles": "O=c1c2ccccc2nc2n1-c1ccccc1OC2", "values": [{"measurement": "inhibition", "setting": "Rattus norvegicus [3]", "result": "inactive"}]}
{"smiles": "O=c1onc2n1-c1cc(-c3cccc(C(F)(F)F)c3)ccc1OC2", "values": [{"measurement": "inhibition", "setting": "Rattus norvegicus [1]", "result": "Active"}, {"measurement": "inhibition", "setting": "Rattus norvegicus [2]", "result": "Active"}]}
{"smiles": "O=c1onc2n1-c1ncccc1OC2", "values": [{"measurement": "inhibition", "setting": "Rattus norvegicus [1]", "result": "Active"}, {"measurement": "inhibition", "setting": "Rattus norvegicus [2]", "result": "Active"}]}
